From PubChem
Most compounds without a hit are left out; they make up all but 2.3% or so of the library.
TRPC6 inh = mouse TRPC6 channel inhibitors, primary screen, cell-based, HEK293, membrane potential dye. ACh-evoked depolarization; active compounds read low. B-score at 10 µM. hit rate 1.1% among 310,000;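 active = B-score under library mean minus 3 SD, initial fluorescence not abnormally high, positive integrated signal ratio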;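 also: B-score derived from integrated fluorescence ratio over the kinetic read; more negative B-score means stronger inhibition of depolarization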
TRPC6 act = mouse TRPC6 channel activators, primary screen, cell-based, HEK293, membrane potential dye. hit rate 0.13% among 310,000. Short transient receptor potential channel 6 (Mus musculus), Q61143. B-score at 10 µM. HEK293-TRPC6 membrane potential dye fluorescence; active compounds read high;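 active = B-score of the integrated fluorescence ratio above library mean plus 3 SD, and starting fluorescence ratio within library mean plus 5 SD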;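 also: higher score means more depolarization so channel activation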
TRPC4 act = activators of mouse TRPC4 channel, primary screen, Fluo4 calcium, HEK293 TRPC4beta/mu-opioid cells | Short transient receptor potential channel 4 (Mus musculus), Q9QUQ5 | Fluo4 calcium fluorescence; active compounds read high | B-score at 10 µM | hit rate 0.49% among 310,000 | AID 2237, 2010;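 active = B-score above 5 SD of library B-scores, and initial fluorescence ratio not above library mean plus 5 SD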;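 also: positive B-score marks a calcium rise read as TRPC4 activation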
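Assay system: HEK293 stable line with TRPC4beta plus mu-opioid receptor; schedule: 45 min room-temperature Fluo4 loading, 110 s read; technique: kinetic Fluo4 calcium fluorescence; evaluation: integrated baseline-normalised fluorescence ratio, converted to per-well B score; controls: buffer (low) and maximal DAMGO (high)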
TRPC4 potent = positive allosteric modulators of TRPC4, primary screen, cell-based, mouse TRPC4beta, HEK293 mu-opioid, Fluo-4 calcium; AID 2227, 2009; Short transient receptor potential channel 4 (Mus musculus), Q9QUQ5; DAMGO EC20, Fluo-4 Ca2+ flux; active compounds read high; B-score at 10 µM; hit rate 0.42% among 310,000;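 active = B-score of calcium response area above 5 SD of library B-scores, with initial fluorescence ratio within 5 SD of library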;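 also: B-score of integrated fluorescence ratio over time as area under calcium response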
TRPC4 block = inhibitors of mouse TRPC4 channel, primary screen, Fluo4 calcium, HEK293 TRPC4beta/mu-opioid cells. Short transient receptor potential channel 4 (Mus musculus), Q9QUQ5. DAMGO-evoked Fluo4 calcium flux; active compounds read low. B-score at 10 µM. hit rate 0.39% among 300,000. AID 2247, 2010;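 active = B-score over 3 SD under the library average, no early fluorescence shift, positive overall ratio signal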
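System: stable TRPC4beta/mu-opioid receptor HEK293 cells; Dosing: single-point compound dosing; Measured by: Fluo4 Ca2+ flux fluorescence; Read-out basis: per-well B score of integrated baseline-normalized Fluo4 ratio.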
* = called active by the depositor; i = inactive; . = no result given.

SMILES | TRPC6 inh | TRPC6 act | TRPC4 act | TRPC4 potent | TRPC4 block
CCN(CC)C(=O)N1c2ccccc2C=Cc2ccccc21 | i | i | i | i | i
O=C(Nc1cccc(Br)c1)c1ccc(Cl)c(S(=O)(=O)N2CCOCC2)c1 | i | i | i | i | i
Cc1ncc(CN2CCC(CO)(Cc3ccccc3)CC2)s1 | i | i | i | i | i
Cc1nn(C)c(C)c1Sc1ccc(Br)cc1 | i | i | i | i | -6*
O=C(N/N=C/c1ccccc1F)NC1CCCCC1 | i | i | 177* | 21* | i
Cc1onc(-c2ccccc2Cl)c1C(=O)NCc1ccc(F)cc1 | i | i | i | i | i
Cn1c(-c2ccc3c(c2)OCO3)cnc1NC(=O)CCC(=O)NCCc1ccccc1 | i | i | i | i | i
O=C(NCCc1csc(-c2ccc(Cl)cc2)n1)c1ccco1 | i | i | i | i | i
CCc1c(C(=O)N2CCCN(C)CC2)csc1C | i | i | i | i | -6*
COC(=O)c1sc(-c2ccc(C(C)(C)C)cc2)cc1NC(=O)CSCC(=O)O | i | i | i | i | -6*
S=C(NCc1ccccc1)N1CCc2ccccc2C1 | i | i | i | i | .
COc1cc2ccccc2c2c1CCCC2=O | i | i | i | i | -6*
COc1ccc(CNCCC(c2ccc(F)cc2)c2ccc(OC(C)C)cc2)cc1OC (centres undefined) | i | i | 46* | i | i
Cc1cc(N(CCO)CCO)ccc1C(c1ccc(N(CCO)CCO)cc1C)c1ccccc1Cl | i | i | i | 11* | i
COc1ccc(NC(C)=O)cc1NC(C)C(=O)Nc1cccc2ccccc12 (centres undefined) | i | i | i | i | i
Cc1cc(C)c(-n2c(SCCS(=O)(=O)c3ccc(F)cc3)n[nH]c2=O)c(C)c1 | i | i | i | i | i
CC1CCN(CCC(=O)Nc2ccc(F)c(F)c2)CC1 | i | i | i | i | i
Cc1ccc(-n2nc(-c3cccs3)cc2C(=O)NCC2CCCO2)c(C)c1 (centres undefined) | i | i | 55* | i | -7*
COc1ccccc1CNC(=O)C1(c2ccc(Cl)cc2)CC1 | i | i | i | i | i
O=C(c1ccc2c3c(cccc13)CC2)C1CCCN(Cc2cccnc2)C1 (centres undefined) | i | i | 81* | i | i
COCc1ccc(C(=O)N2CCCC(CCC(=O)NCc3ccccc3F)C2)o1 (centres undefined) | i | i | i | i | i
O=c1[nH]c(-[n+]2ccc3ccccc3c2)c(/C=N/N=C(\[O-])c2ccccc2)s1 | i | i | i | i | -6*
O=C(NCCc1nccs1)C1CCC(=O)N(Cc2cccc(C(F)(F)F)c2)C1 (centres undefined) | i | i | i | i | i
Cc1cccc(CN2CCCC(C(=O)Nc3ccccc3Oc3cccnc3)C2)c1 (centres undefined) | i | i | i | i | -6*
CCOC(=O)c1oc2ccc(OC)cc2c1NC(=O)CN1CCN(C)CC1 | i | i | 88* | i | i
SMILES | TRPC6 inh | TRPC6 act | TRPC4 act | TRPC4 potent | TRPC4 block
CC(=O)C1=C(O)C(=O)N(c2ccc(C)cc2)C1c1ccccn1 (centres undefined) | i | i | i | i | i
Cc1ccn2cc(CCNC(=O)C3CC=CCC3C(=O)O)nc2c1 (centres undefined) | i | i | 202* | i | i
Cc1cc(SCC#N)nc2ccccc12 | i | i | i | i | -6*
Cc1ccc(S(=O)(=O)c2cnc(-c3ccccc3)nc2N2CCN(C)CC2)cc1 | i | i | i | i | -6*
O=C(NCCc1c[nH]c2ccccc12)C(=O)NCC1OCCN1S(=O)(=O)c1cc(F)ccc1F (centres undefined) | i | i | i | i | i
Cc1cc(NCc2ccccc2)nc2ccccc12 | i | i | 51* | i | -7*
Cc1cc(C)c(S(=O)(=O)NCc2cccs2)cc1C | i | i | i | 13* | i
Cc1ccc(C)c2[nH]c(=O)c(CN(CC3CCCO3)C(=S)NCc3ccco3)cc12 (centres undefined) | i | i | i | i | -6*
COC(=O)c1ccccc1NC(=S)NC(=O)COc1ccccc1 | i | i | i | i | i
O=C1NCN(c2ccccc2)C12CCN(CCCC(c1ccc(F)cc1)c1ccc(F)cc1)CC2 | i | i | 116* | i | i
O=C(NCc1ccccc1)C1=C[C@H](c2ccc3c(c2)OCO3)C[C@H](OCc2ccc(CO)cc2)O1 | i | i | 211* | i | -6*
CCC1(C(=O)c2ccccc2)C(c2ccc([N+](=O)[O-])cc2)C1(C(=O)OC)C(=O)OC (centres undefined) | i | i | i | i | -7*
Cc1cc(-c2ccc(C)c(S(=O)(=O)NCCCN3CCN(c4ccccc4)CC3)c2)on1 | i | i | i | i | i
C=CCNC(=S)N/N=C/c1ccc(C(C)(C)C)cc1 | i | i | i | i | -6*
CCC(=O)N(Cc1ccco1)c1nc(C(=O)Nc2ccc(Cl)cc2)c(C)s1 | i | i | i | i | i
CCCc1ccc(OCc2ccc(C(=O)N3CCCC3)o2)cc1 | i | i | i | 26* | i
CCOC(=O)N1CCN(Cc2ccc(OCC(O)CN3CCCCC3)cc2)CC1 (centres undefined) | i | i | i | i | i
COc1ccc(/C=C2\SC(=S)N(C(Cc3ccccc3)C(=O)O)C2=O)cc1 (centres undefined) | i | i | i | i | -8*
COc1cc(OC)cc(-c2cc3nc(C)cc(N4CCN(C(=O)c5ccco5)CC4)n3n2)c1 | i | i | i | i | i
CCOC(=O)C1CCCN(CCC(=O)Nc2cccc(F)c2)C1 (centres undefined) | i | i | i | i | i
COc1ccccc1/C=C1\SC(=S)N(NS(=O)(=O)c2ccccc2)C1=O | i | i | i | i | i
COc1cc2c(cc1OC)CN(C(=O)/C=C/c1cccc([N+](=O)[O-])c1)CC2 | i | i | i | i | i
C=CCn1c(SCCN2CCCCC2)nc2c1c(=O)[nH]c(=O)n2C | i | i | i | 40* | i
COc1cc(S(=O)(=O)N2CCN(Cc3ccccc3)CC2)ccc1Br | i | i | i | 10* | i
Cc1nn(CCO)c2ncc(C(=O)c3cc(F)ccc3O)cc12 | i | i | i | i | i
CCCc1nc(NCc2ccccc2)c(C#N)c2c1CCCC2 | i | i | i | i | i
Cc1ccsc1C(C(=O)NC(C)(C)C)N(Cc1ccco1)C(=O)c1csnn1 (centres undefined) | i | i | i | i | i
